Assay results taken from ChEMBL document CHEMBL4376814, “Novel cyclin-dependent kinase 9 (CDK9) inhibitor with suppression of cancer stemness activity against non-small-cell lung cancer” (Eur J Med Chem, 2019).
Activity calls are given as the source filed them. No cut-off for these calls is given here.

Legend:
[1] = biological target: Tyrosine-protein kinase SYK (Homo sapiens) (UniProt P43405); experiment: Inhibition of recombinant full-length human Syk at 1 uM using poly(Glu, Tyr) 4:1 as substrate measured after 40 mins in presence of [gamma33P]ATP by scintillation counting method relative to control
[2] = system: Tyrosine-protein kinase BTK (Homo sapiens), Q06187 [R28H]; experiment: Inhibition of full-length recombinant human BTK R28H mutant at 1 uM using LSNLYHQGKFLQTFCGSPLYRRR as substrate measured after 40 mins in presence of [gamma33P]ATP by scintillation counting method relative to control
Method in brief: (§1)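 Single-point inhibition at 1 µM was measured in the Eurofins KinaseProfiler panel. Values are the mean of two independent experiments.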

[3] = biological target: Muscle, skeletal receptor tyrosine-protein kinase (Homo sapiens) (UniProt O15146); experiment: Inhibition of recombinant human MUSK (530 to end residues) at 1 uM using myelin basic protein as substrate measured after 40 mins in presence of [gamma33P]ATP by scintillation counting method relative to control
A549 [4] = experiment: Induction of apoptosis in human A549 cells assessed as increase in Bim protein expression at 0.25 to 1 uM after 24 hrs by Western blot analysis; format: functional, cell-based
Method in brief: (§2)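 A549 or H1299 cells exposed to the indicated concentrations for 24 h. Protein extracts then immunoblotted for apoptosis-pathway proteins (Bcl2, Bim, cleaved caspase 3).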

[5] = biological target: Serine/threonine-protein kinase pim-1 (Homo sapiens) (UniProt P11309); experiment: Inhibition of recombinant full-length human Pim-1 at 1 uM using KKRNRTLTV as substrate measured after 40 mins in presence of [gamma33P]ATP by scintillation counting method relative to control
A549 [6] = experiment: Induction of apoptosis in human A549 cells assessed as decrease in Bcl-2 protein expression at 0.25 to 1 uM after 24 hrs by Western blot analysis; format: functional, cell-based; method in brief: as §2
[7] = biological target: Rhodopsin kinase GRK7 (Homo sapiens) (UniProt Q8WTQ7); experiment: Inhibition of recombinant full-length human GRK7 at 1 uM using casein as substrate measured after 40 mins in presence of [gamma33P]ATP by scintillation counting method relative to control
[8] = biological target: Serine/threonine-protein kinase DCLK2 (Homo sapiens) (UniProt Q8N568); experiment: Inhibition of recombinant human DCAMKL2 (376 to end residues) at 1 uM using KKLNRTLSFAEPG as substrate measured after 40 mins in presence of [gamma33P]ATP by scintillation counting method relative to control; method in brief: as §1
[9] = system: Serine/threonine-protein kinase B-raf (Homo sapiens), P15056 [V600E]; experiment: Inhibition of recombinant human BRAF V599E mutant (416 to end residues) at 1 uM using myelin basic protein as substrate measured after 40 mins in presence of [gamma33P]ATP by scintillation counting method relative to control
[10] = biological target: Tyrosine-protein kinase JAK3 (Homo sapiens) (UniProt P52333); experiment: Inhibition of recombinant human JAK3 (781 to end residues) at 1 uM using GGEEEEYFELVKKKK as substrate measured after 40 mins in presence of [gamma33P]ATP by scintillation counting method relative to control
[11] = biological target: Activin receptor type-2A (Homo sapiens) (UniProt P27037); experiment: Inhibition of recombinant human ACTR2 (162 to end residues) at 1 uM using casein as substrate measured after 120 mins in presence of [gamma33P]ATP by scintillation counting method relative to control
MCF7 = experiment: Antiproliferative activity against human MCF7 cells assessed as inhibition of cell viability at 500 nM after 72 hrs by CCK-8 assay relative to control; format: functional; details: MCF7, 72 h
Method in brief: (§3)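 Single-concentration viability screen using CCK-8. Cells were seeded at 3000/well and treated for 72 h. A450 read after 1-4 h with reagent. Percent inhibition calculated against untreated control and blank wells as (Ac−As)/(Ac−Ab)×100%.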

NCI-H1299 [12] = experiment: Antiproliferative activity against human H1299 cells assessed as inhibition of cell viability at 10 uM after 72 hrs by CCK-8 assay relative to control; format: functional; details: NCI-H1299, 72 h; method in brief: as §3
NCI-H1299 [13] = experiment: Down regulation CDK9 expression in human H1299 cells at 0.25 to 1 uM after 24 hrs by Western blot analysis; format: functional, cell-based
Method in brief: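 A549 and H1299 cells treated for 24 h with serial dilutions alongside a DMSO control. Protein extracts resolved and immunoblotted.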

[14] = biological target: Tyrosine-protein kinase Fgr (Homo sapiens) (UniProt P09769); experiment: Inhibition of recombinant human FGR (2 to end residues) at 1 uM using poly(Glu, Tyr) 4:1 as substrate measured after 40 mins in presence of [gamma33P]ATP by scintillation counting method relative to control
[15] = biological target: Testis-specific serine/threonine-protein kinase 3 (Homo sapiens) (UniProt Q96PN8); experiment: Inhibition of recombinant full-length human TSSK3 at 1 uM using AMARAASAAALARRR as substrate measured after 40 mins in presence of [gamma33P]ATP by scintillation counting method relative to control
[16] = biological target: Dual specificity protein kinase CLK3 (Homo sapiens) (UniProt P49761); experiment: Inhibition of full length recombinant human CLK3 at 1 uM using ERMRPRKRQGSVRRRV as substrate measured after 40 mins in presence of [gamma33P]ATP by scintillation counting method relative to control
[17] = biological target: Serine/threonine-protein kinase 32B (Homo sapiens) (UniProt Q9NY57); experiment: Inhibition of recombinant full-length human STK32B at 1 uM using casein as substrate measured after 120 mins in presence of [gamma33P]ATP by scintillation counting method relative to control
[18] = biological target: Mitogen-activated protein kinase 8 (Homo sapiens) (UniProt P45983); experiment: Inhibition of recombinant full-length human JNK1alpha1 at 1 uM using ATF2 as substrate measured after 40 mins in presence of [gamma33P]ATP by scintillation counting method relative to control
[19] = biological target: Phosphatidylinositol 4-phosphate 5-kinase type-1 gamma (Homo sapiens) (UniProt O60331); experiment: Inhibition of recombinant full-length human PIP5K1gamma at 1 uM using phosphatidylinositol 4-phosphate as substrate measured after 40 mins by HTRF assay relative to control
[20] = biological target: Non-receptor tyrosine-protein kinase TYK2 (Homo sapiens) (UniProt P29597); experiment: Inhibition of human TYK2 (875 to end residues) at 1 uM using GGMEDIYFEFMGGKKK as substrate measured after 40 mins in presence of [gamma33P]ATP by scintillation counting method relative to control
Method in brief: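 Percent inhibition of kinase activity at a single compound concentration, measured by the outsourced Eurofins KinaseProfiler panel. Values are the mean of two independent experiments.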

[21] = biological target: Tribbles homolog 2 (Homo sapiens) (UniProt Q92519); experiment: Inhibition of recombinant full-length human TRB2 at 1 uM using RRRFRPASPLRGPPK as substrate measured after 120 mins in presence of [gamma33P]ATP by scintillation counting method relative to control
Tribbles homolog 2 (Homo sapiens), sequence (Q92519 whole entry): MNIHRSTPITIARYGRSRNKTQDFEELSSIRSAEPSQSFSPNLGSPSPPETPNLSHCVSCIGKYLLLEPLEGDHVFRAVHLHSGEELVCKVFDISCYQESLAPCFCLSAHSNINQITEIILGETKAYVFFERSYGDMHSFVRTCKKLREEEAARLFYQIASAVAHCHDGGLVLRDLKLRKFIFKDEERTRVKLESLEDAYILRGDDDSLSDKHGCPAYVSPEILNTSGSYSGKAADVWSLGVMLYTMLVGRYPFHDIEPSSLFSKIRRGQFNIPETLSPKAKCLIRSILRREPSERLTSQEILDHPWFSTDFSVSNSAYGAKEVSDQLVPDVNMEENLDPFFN

Dual specificity protein kinase CLK3 (Homo sapiens), sequence (P49761 whole entry, looked up): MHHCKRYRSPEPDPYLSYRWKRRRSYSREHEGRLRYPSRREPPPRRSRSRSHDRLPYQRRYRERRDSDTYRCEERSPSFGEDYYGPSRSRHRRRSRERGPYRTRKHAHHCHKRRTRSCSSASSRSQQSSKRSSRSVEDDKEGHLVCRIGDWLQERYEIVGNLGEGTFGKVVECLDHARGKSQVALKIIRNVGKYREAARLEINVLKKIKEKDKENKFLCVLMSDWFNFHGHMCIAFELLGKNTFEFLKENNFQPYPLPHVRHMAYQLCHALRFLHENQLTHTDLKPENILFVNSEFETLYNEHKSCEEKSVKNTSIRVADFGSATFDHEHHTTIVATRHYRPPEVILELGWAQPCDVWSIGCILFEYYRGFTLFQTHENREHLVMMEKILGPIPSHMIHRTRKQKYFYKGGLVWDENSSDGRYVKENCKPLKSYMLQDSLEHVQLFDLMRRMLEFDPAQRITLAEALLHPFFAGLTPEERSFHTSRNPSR
Muscle, skeletal receptor tyrosine-protein kinase (Homo sapiens), sequence (O15146 whole entry): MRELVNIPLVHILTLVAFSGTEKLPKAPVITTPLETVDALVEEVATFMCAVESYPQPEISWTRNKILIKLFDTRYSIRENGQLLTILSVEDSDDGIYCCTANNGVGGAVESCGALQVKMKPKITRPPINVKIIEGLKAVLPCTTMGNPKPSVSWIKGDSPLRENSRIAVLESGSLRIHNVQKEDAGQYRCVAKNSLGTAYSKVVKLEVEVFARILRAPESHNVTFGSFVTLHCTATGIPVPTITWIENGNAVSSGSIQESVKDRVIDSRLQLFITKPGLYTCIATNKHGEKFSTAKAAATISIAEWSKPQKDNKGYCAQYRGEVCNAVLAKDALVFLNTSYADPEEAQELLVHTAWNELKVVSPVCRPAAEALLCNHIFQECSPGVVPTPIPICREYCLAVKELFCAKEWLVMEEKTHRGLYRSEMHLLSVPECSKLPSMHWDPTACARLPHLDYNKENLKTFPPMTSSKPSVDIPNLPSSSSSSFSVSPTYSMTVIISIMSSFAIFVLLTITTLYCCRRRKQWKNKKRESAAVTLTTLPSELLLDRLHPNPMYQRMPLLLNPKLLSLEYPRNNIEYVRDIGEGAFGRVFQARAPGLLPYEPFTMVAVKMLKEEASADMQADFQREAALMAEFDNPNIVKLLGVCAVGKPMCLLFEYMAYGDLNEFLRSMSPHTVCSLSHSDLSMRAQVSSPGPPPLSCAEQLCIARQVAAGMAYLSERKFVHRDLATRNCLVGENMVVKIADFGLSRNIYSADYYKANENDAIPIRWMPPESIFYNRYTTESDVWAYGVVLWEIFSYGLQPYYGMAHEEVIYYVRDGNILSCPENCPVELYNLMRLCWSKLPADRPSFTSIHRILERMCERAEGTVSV
Mitogen-activated protein kinase 8 (Homo sapiens), sequence (P45983 whole entry): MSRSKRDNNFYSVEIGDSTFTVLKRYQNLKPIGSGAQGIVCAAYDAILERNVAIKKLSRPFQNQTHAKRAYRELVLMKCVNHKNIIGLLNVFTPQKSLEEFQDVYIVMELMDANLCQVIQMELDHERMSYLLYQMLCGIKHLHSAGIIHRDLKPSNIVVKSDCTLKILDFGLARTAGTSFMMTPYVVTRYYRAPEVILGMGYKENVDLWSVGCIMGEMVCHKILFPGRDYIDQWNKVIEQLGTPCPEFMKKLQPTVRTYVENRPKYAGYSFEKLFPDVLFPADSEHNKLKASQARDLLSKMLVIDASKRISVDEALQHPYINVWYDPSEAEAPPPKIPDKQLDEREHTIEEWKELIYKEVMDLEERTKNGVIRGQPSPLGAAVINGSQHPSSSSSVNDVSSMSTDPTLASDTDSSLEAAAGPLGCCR
Serine/threonine-protein kinase pim-1 (Homo sapiens), sequence (P11309 whole entry, looked up): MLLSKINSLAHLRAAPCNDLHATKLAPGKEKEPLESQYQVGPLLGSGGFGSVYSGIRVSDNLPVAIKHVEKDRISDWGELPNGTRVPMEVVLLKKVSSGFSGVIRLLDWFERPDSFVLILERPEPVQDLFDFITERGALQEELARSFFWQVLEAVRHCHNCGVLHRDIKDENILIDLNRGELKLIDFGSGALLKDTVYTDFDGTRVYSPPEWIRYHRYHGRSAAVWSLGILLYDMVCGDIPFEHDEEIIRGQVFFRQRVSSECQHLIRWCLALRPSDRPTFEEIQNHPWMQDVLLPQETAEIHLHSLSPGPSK
Tyrosine-protein kinase Fgr (Homo sapiens), sequence (P09769 2-529 limits assumed): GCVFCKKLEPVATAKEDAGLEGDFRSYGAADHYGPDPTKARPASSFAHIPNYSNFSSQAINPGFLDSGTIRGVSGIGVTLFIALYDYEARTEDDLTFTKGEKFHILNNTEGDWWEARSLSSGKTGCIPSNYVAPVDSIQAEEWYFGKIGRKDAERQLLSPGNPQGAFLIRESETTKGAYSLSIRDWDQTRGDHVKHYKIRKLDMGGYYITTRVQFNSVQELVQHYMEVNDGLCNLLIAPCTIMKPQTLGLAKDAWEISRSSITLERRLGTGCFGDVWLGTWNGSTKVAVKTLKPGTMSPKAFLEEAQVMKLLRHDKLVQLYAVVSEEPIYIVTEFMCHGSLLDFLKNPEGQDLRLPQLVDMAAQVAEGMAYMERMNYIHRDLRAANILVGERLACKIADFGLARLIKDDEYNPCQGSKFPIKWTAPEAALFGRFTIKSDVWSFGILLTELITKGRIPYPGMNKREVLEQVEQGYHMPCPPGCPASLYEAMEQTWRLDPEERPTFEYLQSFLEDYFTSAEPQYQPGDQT
Serine/threonine-protein kinase 32B (Homo sapiens), sequence (Q9NY57 whole entry): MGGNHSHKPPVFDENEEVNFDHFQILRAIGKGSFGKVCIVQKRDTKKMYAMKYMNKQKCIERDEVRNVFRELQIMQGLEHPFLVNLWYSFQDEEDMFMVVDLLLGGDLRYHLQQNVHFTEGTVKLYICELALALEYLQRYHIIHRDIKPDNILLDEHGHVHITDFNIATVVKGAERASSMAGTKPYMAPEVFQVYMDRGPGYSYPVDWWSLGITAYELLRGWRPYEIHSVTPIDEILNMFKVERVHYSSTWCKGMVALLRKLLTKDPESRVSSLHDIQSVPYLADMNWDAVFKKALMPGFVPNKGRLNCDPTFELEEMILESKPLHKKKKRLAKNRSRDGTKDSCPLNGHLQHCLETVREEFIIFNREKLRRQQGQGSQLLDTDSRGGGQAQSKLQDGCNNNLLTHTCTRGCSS
Tyrosine-protein kinase JAK3 (Homo sapiens), sequence (P52333 whole entry): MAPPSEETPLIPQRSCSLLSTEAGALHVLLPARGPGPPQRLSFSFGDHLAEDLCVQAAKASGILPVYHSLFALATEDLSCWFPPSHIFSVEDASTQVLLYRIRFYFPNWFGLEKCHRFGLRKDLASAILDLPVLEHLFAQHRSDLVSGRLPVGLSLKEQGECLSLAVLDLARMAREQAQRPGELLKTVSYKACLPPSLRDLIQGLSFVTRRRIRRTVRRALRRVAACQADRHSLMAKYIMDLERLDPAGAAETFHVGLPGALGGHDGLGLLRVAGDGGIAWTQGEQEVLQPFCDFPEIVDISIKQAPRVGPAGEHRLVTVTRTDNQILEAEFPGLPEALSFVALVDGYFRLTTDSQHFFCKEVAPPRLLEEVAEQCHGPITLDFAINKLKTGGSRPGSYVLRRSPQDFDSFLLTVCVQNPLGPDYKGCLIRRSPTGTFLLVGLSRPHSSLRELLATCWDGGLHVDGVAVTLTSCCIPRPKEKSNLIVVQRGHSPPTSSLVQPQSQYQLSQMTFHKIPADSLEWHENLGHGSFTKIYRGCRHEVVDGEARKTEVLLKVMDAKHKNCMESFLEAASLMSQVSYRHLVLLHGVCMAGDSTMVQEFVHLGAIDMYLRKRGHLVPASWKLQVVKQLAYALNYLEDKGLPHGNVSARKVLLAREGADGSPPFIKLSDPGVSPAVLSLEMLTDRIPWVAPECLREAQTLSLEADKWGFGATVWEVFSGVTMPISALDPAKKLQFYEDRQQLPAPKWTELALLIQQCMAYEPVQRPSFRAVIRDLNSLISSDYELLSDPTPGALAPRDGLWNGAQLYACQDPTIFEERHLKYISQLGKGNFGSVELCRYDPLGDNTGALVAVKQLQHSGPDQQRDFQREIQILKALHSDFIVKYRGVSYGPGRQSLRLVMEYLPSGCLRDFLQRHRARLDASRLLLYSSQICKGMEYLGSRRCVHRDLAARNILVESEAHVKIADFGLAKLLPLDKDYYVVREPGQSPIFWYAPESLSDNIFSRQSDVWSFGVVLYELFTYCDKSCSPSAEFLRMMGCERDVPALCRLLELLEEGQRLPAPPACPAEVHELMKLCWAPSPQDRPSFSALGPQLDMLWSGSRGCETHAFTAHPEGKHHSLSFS
Activin receptor type-2A (Homo sapiens), sequence (P27037 whole entry): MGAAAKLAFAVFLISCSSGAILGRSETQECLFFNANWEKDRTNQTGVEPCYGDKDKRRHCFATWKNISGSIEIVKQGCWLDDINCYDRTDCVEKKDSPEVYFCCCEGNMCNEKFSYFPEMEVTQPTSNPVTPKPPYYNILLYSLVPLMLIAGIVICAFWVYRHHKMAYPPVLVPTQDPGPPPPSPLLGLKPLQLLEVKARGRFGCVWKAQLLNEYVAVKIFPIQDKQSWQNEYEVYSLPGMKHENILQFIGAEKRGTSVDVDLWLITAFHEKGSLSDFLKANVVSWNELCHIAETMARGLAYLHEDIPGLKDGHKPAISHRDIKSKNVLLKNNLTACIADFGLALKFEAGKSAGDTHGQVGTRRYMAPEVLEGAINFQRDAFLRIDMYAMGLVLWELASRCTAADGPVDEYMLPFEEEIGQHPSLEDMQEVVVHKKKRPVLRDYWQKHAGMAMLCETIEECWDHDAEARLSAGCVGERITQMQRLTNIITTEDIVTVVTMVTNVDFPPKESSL

For `CN(C)C(=O)c1cc2cnc(Nc3ccc(NC(=O)CCCCCCCN=C=S)cc3)nc2n1C1CCCC1`, the inhibition [1] was 22%, the inhibition [2] was 1% and the inhibition [3] was 66%. For the same molecule, the Activity (A549 [4]) was “Active”, the inhibition [5] was 8% and the Activity (A549 [6]) was “Active”. The inhibition [7] was 9%, the inhibition [8] was 1% and the inhibition [9] was 31%. For the same molecule, the inhibition [10] was 83%, the inhibition [11] was 0% and the inhibition at 0.5 µM (MCF7) was 62%. For the same molecule, the inhibition at 10 µM (NCI-H1299 [12]) was 98.7%, the Activity (NCI-H1299 [13]) was “inactive” and the inhibition [14] was 66%. The inhibition [15] was 4%, the inhibition [16] was 37% and the inhibition [17] was 49%. The inhibition [18] was 4%, the inhibition [19] was 0% and the inhibition [20] was 4%. The inhibition [21] was 22%.
